In ChEMBL document CHEMBL3272196, “Synthesis and biological action of two glucocorticoid alkylating agents” (J Med Chem, 1977):
Active and inactive are the calls of the source. No cut-off for these calls is given here.

Key:
[1] = target: T1, Glucocorticoid receptor (Mus musculus) (UniProt P06537); test: (§1) Displacement of 1 x 10^-8 M of [1,2,3-3H]-triamcinolone acetonide from glucocorticoid receptor in soluble fraction of mouse L929 cells after 20 hrs; type: cell-based
T1 sequence (whole entry): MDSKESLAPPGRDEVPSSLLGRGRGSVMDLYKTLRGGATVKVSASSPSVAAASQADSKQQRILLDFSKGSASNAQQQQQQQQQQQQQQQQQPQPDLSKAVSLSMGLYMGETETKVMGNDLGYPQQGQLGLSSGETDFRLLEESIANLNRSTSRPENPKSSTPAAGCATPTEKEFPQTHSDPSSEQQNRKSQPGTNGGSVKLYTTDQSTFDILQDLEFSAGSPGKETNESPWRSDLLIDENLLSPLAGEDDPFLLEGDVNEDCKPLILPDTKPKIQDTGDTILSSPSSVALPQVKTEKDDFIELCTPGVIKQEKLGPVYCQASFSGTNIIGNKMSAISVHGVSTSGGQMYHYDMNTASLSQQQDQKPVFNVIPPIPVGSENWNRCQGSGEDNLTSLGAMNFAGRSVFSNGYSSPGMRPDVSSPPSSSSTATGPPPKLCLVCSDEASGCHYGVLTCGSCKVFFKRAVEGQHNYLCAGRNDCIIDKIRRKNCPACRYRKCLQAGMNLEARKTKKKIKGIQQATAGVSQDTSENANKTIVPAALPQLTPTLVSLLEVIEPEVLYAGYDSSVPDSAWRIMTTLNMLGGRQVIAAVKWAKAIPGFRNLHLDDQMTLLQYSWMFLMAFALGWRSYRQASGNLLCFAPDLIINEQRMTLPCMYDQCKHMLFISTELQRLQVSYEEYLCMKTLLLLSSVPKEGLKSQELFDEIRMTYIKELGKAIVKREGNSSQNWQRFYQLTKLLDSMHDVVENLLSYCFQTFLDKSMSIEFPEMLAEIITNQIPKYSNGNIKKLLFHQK

[2] = tested on: L929; test: Growth inhibition of mouse L929 cells after 6 days; type: functional, cell-based
Outline: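 L929 mouse fibroblasts in monolayer in Joklik medium, steroids added in DMSO (0.1% of medium volume) early in growth. Cells harvested and counted 6 days later. Mean of three replicate cultures, expressed as percent of vehicle-control growth.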

[3] = Alkylating activity of the compound assessed as alkylation of 4-(p-nitrobenzyl)pyridine after 20 mins by colorimetric analysis; type: physicochemical
Outline: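 Test agent at 10⁻⁴ M in 1% Me₂SO in water; 3 mL aliquots heated 20 min in boiling water bath with 4-(p-nitrobenzyl)pyridine in acetate buffer pH 4.0. Purple adduct developed with 5.0 N NaOH, extracted into ethyl acetate, A540 read exactly 6 min after base. Value read off mechlorethamine standard curve, expressed relative to mechlorethamine.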

[4] = tested on: L929; test: Growth inhibition of mouse L929 cells at 3 x 10^-7 M preincubated for 48 hrs followed by compound washout; type: functional, cell-based
Outline: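 L929 monolayers (15 mL) dosed day 1, 18 h after seeding, at 3×10⁻⁷ M final, vehicle DMSO. Day 3 medium changed, half switched to steroid-free medium. Medium renewed every other day, cells per bottle counted. Mean and standard error of three replicate cultures.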

[5] = target: T2, Estrogen receptor (Rattus norvegicus, UniProt P06211); test: Displacement of radiolabeled estradiol from estradiol receptor in rat uterine cytosol; set-up: species or system Uterus
T2 sequence (P06211 whole entry): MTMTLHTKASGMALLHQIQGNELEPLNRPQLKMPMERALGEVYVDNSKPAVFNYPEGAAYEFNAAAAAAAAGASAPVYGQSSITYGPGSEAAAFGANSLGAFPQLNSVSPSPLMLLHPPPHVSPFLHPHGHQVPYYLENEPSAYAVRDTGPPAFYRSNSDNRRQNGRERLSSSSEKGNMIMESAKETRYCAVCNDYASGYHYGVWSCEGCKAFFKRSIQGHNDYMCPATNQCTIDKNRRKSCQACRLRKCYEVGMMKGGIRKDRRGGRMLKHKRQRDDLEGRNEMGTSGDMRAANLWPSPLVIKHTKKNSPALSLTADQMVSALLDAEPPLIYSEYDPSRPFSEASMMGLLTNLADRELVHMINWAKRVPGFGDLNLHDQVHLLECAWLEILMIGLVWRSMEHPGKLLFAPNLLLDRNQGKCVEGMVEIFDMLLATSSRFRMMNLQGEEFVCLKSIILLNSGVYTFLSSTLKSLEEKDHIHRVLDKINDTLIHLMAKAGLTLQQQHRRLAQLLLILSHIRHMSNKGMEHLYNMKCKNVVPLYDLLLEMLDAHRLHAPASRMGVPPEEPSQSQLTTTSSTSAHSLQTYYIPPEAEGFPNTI

[6] = target: T3, Glucocorticoid receptor (Mus musculus, UniProt P06537); test: Displacement of 2 x 10^-8 M of [1,2,3-3H]-triamcinolone acetonide from glucocorticoid receptor in soluble fraction of mouse L929 cells after 20 hrs; type: cell-based; settings: read-out: Kd(app)
T3 sequence (P06537 whole entry): T1 sequence (whole entry)

[7] = Alkylating activity of the compound assessed as alkylation of 4-(p-nitrobenzyl)pyridine at 10^-4 M after 20 mins by colorimetric analysis; type: physicochemical; settings: 100 µM
[8] = Alkylating activity of the compound assessed as alkylation of 4-(p-nitrobenzyl)pyridine at 10^-4 M after 20 mins by colorimetric analysis relative to mechlorethamine; type: physicochemical; settings: 100 µM
[9] = target: T1, Glucocorticoid receptor (Mus musculus); test: Displacement of [1,2,3-3H]-triamcinolone acetonide from glucocorticoid receptor in soluble fraction of mouse L929 cells at 10^-6 M preincubated for 4 hrs followed by [3H]-triamcinolone acetonide addition measured after 18 hrs by double reciprocal plot analysis; type: cell-based
Outline: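 L929 100 000g supernatant preincubated 4 h on ice with vehicle, 10⁻⁶ M agent or 10⁻⁷ M cortisol. Varied [3H]triamcinolone acetonide then added, incubation continued 18 h. Bound counted after Sephadex G-25 separation; nonspecific (3×10⁻⁵ M dexamethasone) subtracted. Specific binding plotted against free ligand and in double-reciprocal form.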

[10] = target: T3, Glucocorticoid receptor; test: as §1; type: cell-based

Compound: C[C@]12CCC(=O)C=C1CC[C@@H]1[C@@H]2[C@@H](O)C[C@@]2(C)[C@H]1CC[C@]2(O)C(=O)COP(=O)(O)O
- inhibition [1]: inactive

Compound: C[C@]12CCC(=O)C=C1CC[C@@H]1[C@@H]2[C@@H](O)C[C@@]2(C)[C@H]1CC[C@]2(O)C(=O)CO [HYDROCORTISONE]
- growth inhibition (GI) [2]: Active
- Activity [3]: Not Active

Compound: CC1(C)O[C@@H]2C[C@H]3[C@@H]4CCC5=CC(=O)C=C[C@]5(C)[C@@]4(F)[C@@H](O)C[C@]3(C)[C@]2(C(=O)CO)O1 [TRIAMCINOLONE ACETONIDE]
- growth inhibition (GI) [4]: inactive
- growth inhibition (GI) [2]: Active
- Activity [3]: Not Active

Compound: C[C@]12CC[C@@H]3c4ccc(OC(=O)Cc5ccc(N(CCCl)CCCl)cc5)cc4CC[C@H]3[C@@H]1CC[C@@H]2OC(=O)Cc1ccc(N(CCCl)CCCl)cc1 [ESTRADIOL MUSTARD]
- Kd [5]: 3000 nM

Compound: C[C@]12CCC(=O)C=C1CC[C@@H]1[C@@H]2[C@@H](O)C[C@@]2(C)[C@H]1CC[C@]2(O)C(=O)COC(=O)N(CCCl)CCCl
- growth inhibition (GI) [2]: Active
- Kd [6]: 430 nM
- Activity [7]: Active
- Activity [8]: 20%
- inhibition [9]: inactive

Compound: C[C@]1(c2ccccc2)O[C@@H]2C[C@H]3[C@@H]4CCC5=CC(=O)C=C[C@]5(C)[C@@]4(F)[C@@H](O)C[C@]3(C)[C@]2(C(=O)CO)O1
- inhibition [1]: Active

Compound: C[C@]12CCC(=O)C=C1CC[C@@H]1[C@@H]2[C@@H](O)C[C@@]2(C)[C@H]1CC[C@]2(O)C(=O)COC(=O)CCC(=O)O [HYDROCORTISONE HEMISUCCINATE ANHYDROUS]
- Kd [10]: 190 nM

Compound: CC1(C)O[C@@H]2C[C@H]3[C@@H]4CCC5=CC(=O)C=C[C@]5(C)[C@@]4(F)[C@@H](O)C[C@]3(C)[C@]2(C(=O)COC(=O)N(CCCl)CCCl)O1
- growth inhibition (GI) [4]: inactive
- growth inhibition (GI) [2]: Active
- Kd [6]: 7.5 nM
- Activity [7]: Active
- Activity [8]: 20%
